The format of data set [1] is in vivo, SD rats. Conditions: male, SD, rat, plasma, po, 1.5 mL/200 g.
The nature of data set [2]: Pharmacokinetics of five components in control. The data set is classed as in vivo, SD rats. Conditions: for AUC / AUC(0-t) / Cmax / MRT last / half-life / Tmax: male, SD, rat, plasma, po, 1.5 mL/200 g, n = 6; for AUC: AUC(0−i); for MRT last: MRT0−t. The procedure, abridged:
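Male SD rats (8-week-old, 200–220 g), four groups (n = 6). Acute liver injury induced by intraperitoneal 50% CCl4 in olive oil at 3 mL/kg; controls received olive oil; fasted with water. After 12 h, single intragastric decoction at 1.5 mL/200 g. Tail-vein blood taken at 0–12 h into heparin. HPLC-MS/MS with internal standard; compartment-model fit for AUC, Cmax, Tmax, T1/2 and MRT.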

Data set [3] is described as follows: Stability of each chemical component in rat plasma. Format: in vitro ADME. The procedure, abridged: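 Blank rat plasma was spiked at 10, 100 and 500 ng/mL and held at room temperature for 24 h, at 4 °C for 14 d, or frozen at −20 °C for 15 d. Six samples per level were assayed by HPLC-MS/MS against 1,8-dihydroxyanthraquinone internal standard. Calibration ran 5–1 000 ng/mL, with analyte/IS ratio fitted by 1/x-weighted least squares.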

[4] abbreviates: RhRR of control group, single oral 1.5 mL/200 g RhRR decoction.
[5] abbreviates: RhRR-EuS of control group, single oral 1.5 mL/200 g RhRR-EuS decoction.
Where [6] appears, read: T1/2, RhRR-EuS of control group, single oral 1.5 mL/200 g RhRR-EuS decoction.
Where [7] appears, read: 10 ng/mL, room temperature for 24 h.
Setting [8] is: 100 ng/mL, room temperature for 24 h.
Setting [9] is: 100 ng/mL, −20 °C free for 15 d.
Setting [10] is: 500 ng/mL, room temperature for 24 h.
The mark [11] stands for this setting: 500 ng/mL, −20 °C free for 15 d.

Like-named read-outs stand apart in the source and are kept apart here.

Regarding `O=C1c2cccc(O)c2C(=O)c2c(O)cc(CO)cc21` [Ae, Aloe emodin], the Tmax – broadly, the time at which the peak concentration occurs – in data set [1] was 2 h; in data set [2] (setting [4]) it was 2 h; in data set [2] (setting [5]), 0.5 h. Further, the figures for the AUC in data set [2] (setting [4]) and in data set [2] (setting [5]) were 738 ng·h/mL and 489 ng·h/mL, respectively. Also, the figures for the AUC(0-t) in data set [2] (setting [4]) and in data set [2] (setting [5]) were 474 ng·h/mL and 443 ng·h/mL, respectively. The Cmax (usually the peak of the concentration-time curve) in data set [2] (setting [4]) stood at 101 ng/mL; in data set [2] (setting [5]) it was 124 ng/mL. Besides, the MRT last (usually a mean duration of stay, worked out from the concentration-time curve) in data set [2] (setting [4]) stood at 11.9 h; in data set [2] (setting [5]), 5.78 h. Besides, the half-life – broadly, the time in which the quantity being followed falls by half – in data set [2] (setting [6]) is 3.04 h. Moreover, the “Stability S” value in data set [3] (setting [7]) was found to be 99.60%; in data set [3] (10 ng/mL, −4 °C for 14 d) it was 107%; in data set [3] (10 ng/mL, −20 °C free for 15 d), 88.6%; in data set [3] (setting [8]), 88.50%; in data set [3] (100 ng/mL, −4 °C for 14 d), 112%; in data set [3] (setting [9]), 84.3%. In addition, the “Stability S” value in data set [3] (setting [10]) was found to be 98.50%; in data set [3] (500 ng/mL, −4 °C for 14 d), 98.30%; in data set [3] (setting [11]), 85.6%.

As to `Cc1cc(O)c2c(c1)C(=O)c1cccc(O)c1C2=O` [Ch, Chrysophanol], the time to peak (Tmax) was determined as 0.5 h in data set [1] and 1 h in data set [2] (setting [4]). Also, the AUC (commonly concentration integrated over time) in data set [2] (setting [4]) came out at 712 ng·h/mL; in data set [2] (setting [5]), 763 ng·h/mL. Further, the AUC(0-t) (as a rule, exposure summed from dosing to a finite time, without extrapolation to infinity) was 662 ng·h/mL in data set [2] (setting [4]) and 739 ng·h/mL in data set [2] (setting [5]). Further, the values for the Cmax in data set [2] (setting [4]) and in data set [2] (setting [5]) were 164 ng/mL and 170 ng/mL, respectively. For the same compound, the MRT last in data set [2] (setting [4]) was determined as 5.33 h; in data set [2] (setting [5]), 5.64 h. The half-life was 3.64 h in data set [2] (T1/2, RhRR of control group, single oral 1.5 mL/200 g RhRR decoction) and 1.31 h in data set [2] (setting [6]). Besides, the “Stability S” value is given as 114% in data set [3] (setting [7]); 99.70% in data set [3] (10 ng/mL, −4 °C for 14 d); 105.40% in data set [3] (10 ng/mL, −20 °C free for 15 d); 105% in data set [3] (setting [8]); 103% in data set [3] (100 ng/mL, −4 °C for 14 d); 102.30% in data set [3] (setting [9]). Also, the “Stability S” value was found to be 90.40% in data set [3] (setting [10]); 96.30% in data set [3] (500 ng/mL, −4 °C for 14 d); 99.50% in data set [3] (setting [11]).

On to `Cc1cc(O)c2c(c1)C(=O)c1cc(O)cc(O)c1C2=O` [Em, Emodin], for which the AUC in data set [2] (setting [4]) is 94.1 ng·h/mL; in data set [2] (setting [5]) it was 154 ng·h/mL. Moreover, the AUC(0-t) worked out at 67.7 ng·h/mL in data set [2] (setting [4]) and 68.3 ng·h/mL in data set [2] (setting [5]). Also, the Cmax in data set [2] (setting [4]) was found to be 11.2 ng/mL; in data set [2] (setting [5]) it was 16.4 ng/mL. In addition, the MRT last in data set [2] (setting [4]) stood at 9.3 h; in data set [2] (setting [5]) it was 18.3 h. The compound further showed a half-life in data set [2] (setting [6]) of 11.4 h. Further, in data set [2] (setting [4]), the Tmax turned out to be 0.5 h. The “Stability S” value in data set [3] (setting [7]) amounted to 104.60%; in data set [3] (10 ng/mL, −4 °C for 14 d), 105%; in data set [3] (10 ng/mL, −20 °C free for 15 d) it was 98.50%; in data set [3] (setting [8]) it was 110.40%; in data set [3] (100 ng/mL, −4 °C for 14 d), 108%; in data set [3] (setting [9]), 108.40%. Moreover, the “Stability S” value in data set [3] (setting [10]) was 99.60%; in data set [3] (500 ng/mL, −4 °C for 14 d) it was 89.90%; in data set [3] (setting [11]) it was 106%.

Turning to `COc1cc(O)c2c(c1)C(=O)c1cc(C)cc(O)c1C2=O` [Ph, Physcion], the Tmax in data set [1] and in data set [2] (setting [5]) was 0.25 h in each case. Besides, the AUC was determined as 414 ng·h/mL in data set [2] (setting [4]) and 243 ng·h/mL in data set [2] (setting [5]). Further, the AUC(0-t) in data set [2] (setting [4]) and in data set [2] (setting [5]) was 136 ng·h/mL throughout. Besides, the Cmax in data set [2] (setting [4]) turned out to be 54.4 ng/mL; in data set [2] (setting [5]), 58.6 ng/mL. Also, the MRT last in data set [2] (setting [4]) worked out at 37.3 h; in data set [2] (setting [5]) it was 14.7 h. The compound also had a half-life in data set [2] (setting [6]) of 10.9 h. Moreover, the “Stability S” value is 103% in data set [3] (setting [7]); 99.50% in data set [3] (10 ng/mL, −4 °C for 14 d); 105% in data set [3] (10 ng/mL, −20 °C free for 15 d); 105% in data set [3] (setting [8]); 102% in data set [3] (100 ng/mL, −4 °C for 14 d); 100.6% in data set [3] (setting [9]). In addition, the “Stability S” value in data set [3] (setting [10]) worked out at 90.50%; in data set [3] (500 ng/mL, −4 °C for 14 d), 96.70%; in data set [3] (setting [11]), 95.3%.

Take `O=C(O)c1cc(O)c2c(c1)C(=O)c1cccc(O)c1C2=O` [Rh, Rhein]: the time to peak (Tmax) in data set [1] amounted to 8 h. Also, the “Bioavailability among the five components” value in data set [2] (all groups (control and model rats, oral RhRR or RhRR-EuS decoction)) is “highest”. In addition, the AUC was found to be 1670 ng·h/mL in data set [2] (setting [4]) and 1720 ng·h/mL in data set [2] (setting [5]). Also, the AUC(0-t) in data set [2] (setting [4]) is 1440 ng·h/mL; in data set [2] (setting [5]), 1600 ng·h/mL. Besides, the Cmax in data set [2] (setting [4]) stood at 434 ng/mL; in data set [2] (setting [5]) it was 455 ng/mL. For the same compound, the results for the MRT last in data set [2] (setting [4]) and in data set [2] (setting [5]) were 6.31 h and 5.44 h, respectively. Further, the half-life in data set [2] (setting [6]) is 1.84 h. For the same compound, the “Stability S” value in data set [3] (setting [7]) was determined as 106.20%; in data set [3] (10 ng/mL, −4 °C for 14 d), 95.90%; in data set [3] (10 ng/mL, −20 °C free for 15 d), 109.40%; in data set [3] (setting [8]), 112.30%; in data set [3] (100 ng/mL, −4 °C for 14 d), 94.60%; in data set [3] (setting [9]), 95.30%. Also, the “Stability S” value is given as 89.40% in data set [3] (setting [10]); 85.40% in data set [3] (500 ng/mL, −4 °C for 14 d); 100.40% in data set [3] (setting [11]).
